Converted amounts (≈) assume the structure as drawn.
Legend:
Staphylococcus aureus [1] = test: Antibacterial activity against Staphylococcus aureus ATCC 25923 after 24 hrs by NCCLS two fold broth microdilution method; type: functional; conditions: ATCC 25923, 24 h
Procedure, shortened: (§1)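 Two-fold serial broth microdilution in 96-well plates following NCCLS. Compounds were dissolved in DMSO as stocks, then diluted in Mueller–Hinton broth to final concentrations of 0.5–512 µg/mL. Plates were inoculated and incubated at 37 °C for 24 h, with growth read visually and spectrophotometrically. MIC was taken as the lowest concentration giving complete growth inhibition. Run in triplicate, with a DMSO-plus-inoculum solvent control.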

Staphylococcus aureus [2] = test: Antibacterial activity against methicillin-resistant Staphylococcus aureus N315 after 24 hrs by NCCLS two fold broth microdilution method; type: functional; conditions: N315, 24 h
Procedure, shortened: (§2)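 Two-fold serial broth microdilution per NCCLS. Chloromycin and norfloxacin as reference drugs; DMSO with inoculum, no drug, as solvent control. Incubation 37 °C for 24 h. Growth read visually and spectrophotometrically. MIC is the lowest concentration completely inhibiting growth; triplicate.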

Bacillus subtilis = test: Antibacterial activity against Bacillus subtilis ATCC 21216 after 24 hrs by NCCLS two fold broth microdilution method; type: functional; conditions: ATCC 21216, 24 h; procedure, shortened: as §1
Micrococcus luteus = test: Antibacterial activity against Micrococcus luteus ATCC 4698 after 24 hrs by NCCLS two fold broth microdilution method; type: functional; conditions: NCTC 2665, 24 h; procedure, shortened: as §1
Bacillus = test: Antibacterial activity against Bacillus proteus ATCC 13315 after 24 hrs by NCCLS two fold broth microdilution method; type: functional; conditions: ATCC 13315, 24 h; procedure, shortened: as §1
Escherichia coli = test: Antibacterial activity against Escherichia coli ATCC 8099 after 24 hrs by NCCLS two fold broth microdilution method; type: functional; conditions: ATCC 8099, 24 h
Procedure, shortened: as §1, with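 “NCCLS.” for “NCCLS. Compounds were dissolved in DMSO as stocks, then diluted in Mueller–Hinton broth to final concentrations of 0.5–512 µg/mL.”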

Pseudomonas aeruginosa = test: Antibacterial activity against Pseudomonas aeruginosa ATCC 27853 after 24 hrs by NCCLS two fold broth microdilution method; type: functional; conditions: ATCC 27853, 24 h
Procedure, shortened: as §1, with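 “NCCLS.” for “NCCLS. Compounds were dissolved in DMSO as stocks, then diluted in Mueller–Hinton broth to final concentrations of 0.5–512 µg/mL.”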

Salmonella typhi = test: Antibacterial activity against Bacillus typhi after 24 hrs by NCCLS two fold broth microdilution method; type: functional, Salmonella enterica subsp. enterica serovar Typhi; conditions: Salmonella enterica
Procedure, shortened: as §2, with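 “NCCLS. DMSO stocks diluted in Mueller–Hinton broth to 512, 256, 128, 64, 32, 16, 8, 4, 2, 1, 0.5 µg/mL.” for “NCCLS.”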

Candida albicans = test: Antifungal activity against Candida albicans ATCC 76615 after 24 hrs by NCCLS two fold broth microdilution method; type: functional; conditions: ATCC 76615, 24 h
Procedure, shortened: (§3)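 Two-fold serial microdilution following NCCLS. A spore suspension in sterile distilled water was prepared from one-day-old cultures grown on Sabouraud agar and adjusted to a final 1–5 × 10^3 spores/mL. DMSO stocks were diluted in RPMI 1640 to eleven concentrations (0.5–512 µg/mL), inoculated and held at 35 °C for 24 h. Growth was read visually and spectrophotometrically, MIC was the lowest concentration with complete inhibition, and runs were in triplicate.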

Pichia norvegensis = test: Antifungal activity against Candida mycoderma after 24 hrs by NCCLS two fold broth microdilution method; type: functional
Cyberlindnera jadinii = test: Antifungal activity against Candida utilis after 24 hrs by NCCLS two fold broth microdilution method; type: functional; conditions: Williopsis jadinii; procedure, shortened: as §3
Saccharomyces cerevisiae = test: Antifungal activity against Saccharomyces cerevisiae after 24 hrs by NCCLS two fold broth microdilution method; type: functional; procedure, shortened: as §3
Aspergillus flavus [3] = test: Antifungal activity against Aspergillus flavus after 24 hrs by NCCLS two fold broth microdilution method; type: functional; procedure, shortened: as §3
Aspergillus flavus [4] = test: Potency index, ratio of Fluconazole MIC to compound MIC for Aspergillus flavus; type: functional

Row | SMILES | MIC (Staphylococcus aureus [1]) [mg/L] | MIC (Staphylococcus aureus [2]) [mg/L] | MIC (Bacillus subtilis) [mg/L] | MIC (Micrococcus luteus) [mg/L] | MIC (Bacillus) [mg/L] | MIC (Escherichia coli) [mg/L] | MIC (Pseudomonas aeruginosa) [mg/L] | MIC (Salmonella typhi) [mg/L] | MIC (Candida albicans) [mg/L] | MIC (Pichia norvegensis) [mg/L] | MIC (Cyberlindnera jadinii) [mg/L] | MIC (Saccharomyces cerevisiae) [mg/L] | MIC (Aspergillus flavus [3]) [mg/L] | Ratio (Aspergillus flavus [4])
1 | CCCCCn1c(CS(=O)(=O)c2ccc(NC(C)=O)cc2)nc2ccccc21 | 32 (≈ 80.1 µM) | 128 (≈ 320 µM) | 64 (≈ 160 µM) | 32 (≈ 80.1 µM) | 256 (≈ 641 µM) | 256 (≈ 641 µM) | 4 (≈ 10 µM) | 32 (≈ 80.1 µM) | 256 (≈ 641 µM) | 16 (≈ 40 µM) | 32 (≈ 80.1 µM) | 64 (≈ 160 µM) | 32 (≈ 80.1 µM) | –
2 | CCCCCCCCn1c(CS(=O)(=O)c2ccc(NC(C)=O)cc2)nc2ccccc21 | 64 (≈ 145 µM) | 512 (≈ 1160 µM) | 128 (≈ 290 µM) | 256 (≈ 580 µM) | 256 (≈ 580 µM) | 512 (≈ 1160 µM) | 256 (≈ 580 µM) | 512 (≈ 1160 µM) | 512 (≈ 1160 µM) | 512 (≈ 1160 µM) | 512 (≈ 1160 µM) | 8 (≈ 18.1 µM) | 512 (≈ 1160 µM) | –
3 | CC(=O)Nc1ccc(S(=O)(=O)Cc2nc3ccccc3n2Cc2ccc(Cl)cc2)cc1 | 512 (≈ 1130 µM) | 512 (≈ 1130 µM) | 256 (≈ 564 µM) | 128 (≈ 282 µM) | 256 (≈ 564 µM) | 128 (≈ 282 µM) | 512 (≈ 1130 µM) | 64 (≈ 141 µM) | 128 (≈ 282 µM) | 32 (≈ 70.5 µM) | 512 (≈ 1130 µM) | 64 (≈ 141 µM) | 512 (≈ 1130 µM) | –
4 | CCCCCCCCn1c(CS(=O)(=O)c2ccc(N)cc2)nc2ccccc21 | 512 (≈ 1280 µM) | 512 (≈ 1280 µM) | 512 (≈ 1280 µM) | 512 (≈ 1280 µM) | 512 (≈ 1280 µM) | 512 (≈ 1280 µM) | 512 (≈ 1280 µM) | 512 (≈ 1280 µM) | 64 (≈ 160 µM) | 256 (≈ 641 µM) | 512 (≈ 1280 µM) | 512 (≈ 1280 µM) | 512 (≈ 1280 µM) | –
5 | CCn1c(CS(=O)(=O)c2ccc(NC(C)=O)cc2)nc2ccccc21 | 128 (≈ 358 µM) | 128 (≈ 358 µM) | 32 (≈ 89.5 µM) | 128 (≈ 358 µM) | 64 (≈ 179 µM) | 256 (≈ 716 µM) | 32 (≈ 89.5 µM) | 64 (≈ 179 µM) | 64 (≈ 179 µM) | 256 (≈ 716 µM) | 64 (≈ 179 µM) | 512 (≈ 1430 µM) | 64 (≈ 179 µM) | –
6 | Nc1ccc(S(=O)(=O)Cc2nc3ccccc3n2Cc2ccccc2F)cc1 | 64 (≈ 162 µM) | 64 (≈ 162 µM) | 16 (≈ 40.5 µM) | 32 (≈ 80.9 µM) | 256 (≈ 647 µM) | 4 (≈ 10.1 µM) | 512 (≈ 1290 µM) | 16 (≈ 40.5 µM) | 128 (≈ 324 µM) | 8 (≈ 20.2 µM) | 4 (≈ 10.1 µM) | 8 (≈ 20.2 µM) | 32 (≈ 80.9 µM) | 8
7 | Nc1ccc(S(=O)(=O)Cc2nc3ccccc3n2Cc2ccccc2Cl)cc1 | 16 (≈ 38.8 µM) | 32 (≈ 77.7 µM) | 16 (≈ 38.8 µM) | 64 (≈ 155 µM) | 256 (≈ 621 µM) | 128 (≈ 311 µM) | 16 (≈ 38.8 µM) | 16 (≈ 38.8 µM) | 16 (≈ 38.8 µM) | 512 (≈ 1240 µM) | 512 (≈ 1240 µM) | 512 (≈ 1240 µM) | 32 (≈ 77.7 µM) | –
8 | CC(=O)Nc1ccc(S(=O)(=O)Cc2nc3ccccc3n2Cc2ccc(Cl)c(Cl)c2)cc1 | 64 (≈ 131 µM) | 512 (≈ 1050 µM) | 128 (≈ 262 µM) | 256 (≈ 524 µM) | 128 (≈ 262 µM) | 256 (≈ 524 µM) | 512 (≈ 1050 µM) | 512 (≈ 1050 µM) | 64 (≈ 131 µM) | 512 (≈ 1050 µM) | 512 (≈ 1050 µM) | 32 (≈ 65.5 µM) | 16 (≈ 32.8 µM) | –
9 | CCCCCCCCCCn1c(CS(=O)(=O)c2ccc(N)cc2)nc2ccccc21 | 512 (≈ 1200 µM) | 512 (≈ 1200 µM) | 512 (≈ 1200 µM) | 512 (≈ 1200 µM) | 512 (≈ 1200 µM) | 512 (≈ 1200 µM) | 512 (≈ 1200 µM) | 512 (≈ 1200 µM) | 512 (≈ 1200 µM) | 512 (≈ 1200 µM) | 8 (≈ 18.7 µM) | 512 (≈ 1200 µM) | 512 (≈ 1200 µM) | –
10 | Nc1ccc(S(=O)(=O)Cc2nc3ccccc3n2Cc2ccc(F)cc2)cc1 | 16 (≈ 40.5 µM) | 512 (≈ 1290 µM) | 512 (≈ 1290 µM) | 512 (≈ 1290 µM) | 128 (≈ 324 µM) | 256 (≈ 647 µM) | 16 (≈ 40.5 µM) | 16 (≈ 40.5 µM) | 32 (≈ 80.9 µM) | 512 (≈ 1290 µM) | 128 (≈ 324 µM) | 32 (≈ 80.9 µM) | 256 (≈ 647 µM) | –
11 | CCCCCCCCCCCCn1c(CS(=O)(=O)c2ccc(N)cc2)nc2ccccc21 | 512 (≈ 1120 µM) | 512 (≈ 1120 µM) | 512 (≈ 1120 µM) | 256 (≈ 562 µM) | 512 (≈ 1120 µM) | 512 (≈ 1120 µM) | 512 (≈ 1120 µM) | 512 (≈ 1120 µM) | 512 (≈ 1120 µM) | 512 (≈ 1120 µM) | 512 (≈ 1120 µM) | 256 (≈ 562 µM) | 512 (≈ 1120 µM) | –
12 | CCCCCCn1c(CS(=O)(=O)c2ccc(N)cc2)nc2ccccc21 | 128 (≈ 345 µM) | 512 (≈ 1380 µM) | 512 (≈ 1380 µM) | 512 (≈ 1380 µM) | 256 (≈ 689 µM) | 512 (≈ 1380 µM) | 128 (≈ 345 µM) | 512 (≈ 1380 µM) | 512 (≈ 1380 µM) | 512 (≈ 1380 µM) | 512 (≈ 1380 µM) | 512 (≈ 1380 µM) | 512 (≈ 1380 µM) | –
13 | CCn1c(CS(=O)(=O)c2ccc(N)cc2)nc2ccccc21 | 64 (≈ 203 µM) | 128 (≈ 406 µM) | 64 (≈ 203 µM) | 128 (≈ 406 µM) | 64 (≈ 203 µM) | 64 (≈ 203 µM) | 64 (≈ 203 µM) | 128 (≈ 406 µM) | 256 (≈ 812 µM) | 512 (≈ 1620 µM) | 64 (≈ 203 µM) | 512 (≈ 1620 µM) | 32 (≈ 101 µM) | –
14 | CCCCCCCn1c(CS(=O)(=O)c2ccc(N)cc2)nc2ccccc21 | 512 (≈ 1330 µM) | 512 (≈ 1330 µM) | 512 (≈ 1330 µM) | 128 (≈ 332 µM) | 512 (≈ 1330 µM) | 512 (≈ 1330 µM) | 512 (≈ 1330 µM) | 512 (≈ 1330 µM) | 512 (≈ 1330 µM) | 512 (≈ 1330 µM) | 512 (≈ 1330 µM) | 64 (≈ 166 µM) | 512 (≈ 1330 µM) | –
15 | CC(=O)Nc1ccc(S(=O)(=O)Cc2nc3ccccc3n2Cc2cccc(F)c2)cc1 | 512 (≈ 1170 µM) | 256 (≈ 585 µM) | 512 (≈ 1170 µM) | 512 (≈ 1170 µM) | 256 (≈ 585 µM) | 128 (≈ 293 µM) | 256 (≈ 585 µM) | 128 (≈ 293 µM) | 256 (≈ 585 µM) | 512 (≈ 1170 µM) | 512 (≈ 1170 µM) | 32 (≈ 73.1 µM) | 256 (≈ 585 µM) | –
16 | Nc1ccc(S(=O)(=O)Cc2nc3ccccc3n2Cc2ccc(Cl)c(Cl)c2)cc1 | 512 (≈ 1150 µM) | 128 (≈ 287 µM) | 512 (≈ 1150 µM) | 256 (≈ 574 µM) | 512 (≈ 1150 µM) | 512 (≈ 1150 µM) | 512 (≈ 1150 µM) | 64 (≈ 143 µM) | 64 (≈ 143 µM) | 512 (≈ 1150 µM) | 256 (≈ 574 µM) | 256 (≈ 574 µM) | 512 (≈ 1150 µM) | –
17 | Nc1ccc(S(=O)(=O)Cc2nc3ccccc3n2Cc2ccc(Cl)cc2Cl)cc1 | 8 (≈ 17.9 µM) | 128 (≈ 287 µM) | 32 (≈ 71.7 µM) | 64 (≈ 143 µM) | 128 (≈ 287 µM) | 16 (≈ 35.8 µM) | 32 (≈ 71.7 µM) | 128 (≈ 287 µM) | 16 (≈ 35.8 µM) | 512 (≈ 1150 µM) | 2 (≈ 4.48 µM) | 256 (≈ 574 µM) | 4 (≈ 8.96 µM) | –

Source: ChEMBL document CHEMBL4138085, “Design, synthesis and antimicrobial evaluation of novel benzimidazole-incorporated sulfonamide analogues” (Eur J Med Chem, 2017)
